From PubChem BioAssay
NPY1 pot ag: NPY-Y1 receptor potentiators or agonists, primary screen, cell-based | 220,000 compounds, 0.37% hits | activation, % at 3.6 µM | Neuropeptide Y receptor type 1 (Homo sapiens), P25929 | NPY-Y1 expressing cells, potentiator/agonist activation; in the data active means activation above about 33%, passing the limit was not always enough;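 further: cells stimulated with NPY at EC10 then isoproterenol at EC100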
Target sequence (P25929 whole entry, looked up): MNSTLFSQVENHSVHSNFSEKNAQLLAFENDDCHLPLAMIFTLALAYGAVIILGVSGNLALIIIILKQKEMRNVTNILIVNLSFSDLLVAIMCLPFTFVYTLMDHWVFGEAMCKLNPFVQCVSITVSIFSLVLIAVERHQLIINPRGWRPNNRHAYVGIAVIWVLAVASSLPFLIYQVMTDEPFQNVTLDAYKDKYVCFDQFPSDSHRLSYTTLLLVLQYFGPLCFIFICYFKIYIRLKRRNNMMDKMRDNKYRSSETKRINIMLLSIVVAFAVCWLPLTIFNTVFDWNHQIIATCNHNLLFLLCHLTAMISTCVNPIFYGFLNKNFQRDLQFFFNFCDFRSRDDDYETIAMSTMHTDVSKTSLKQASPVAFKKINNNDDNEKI
NPY-Y2 PAM-ag: NPY-Y2 potentiators or agonists, primary screen, cell-based; activation, % at 3.6 µM; Neuropeptide Y receptor type 2 (Homo sapiens), P49146; 220,000 compounds, 0.45% hits; AID 1359, 2008; cells expressing NPY-Y2, potentiator/agonist read-out; in the data active means activation above about 27%;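 further: cells stimulated with NPY near EC25 plus isoproterenol at EC100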
NPY-Y1 antag: NPY-Y1 receptor antagonists, primary screen, cell-based | inhibition, % at 3.6 µM | HEK293-CNG Y1 cells, membrane potential fluorescence; NPY at EC95, then isoproterenol | 200,000 compounds, 1% hits | Neuropeptide Y receptor type 1 (Homo sapiens), P25929;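 active means inhibition above the campaign mean inhibition of all tested compounds plus 3 SD, cut at about 20% in these data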
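Benchmarks – high control isoproterenol alone, low control NPY with isoproterenol · Material – HEK293 Y1/CNG channel cell line · Times – dye 3 h, compound 60 min room temperature, stimulation 45 min · Probe or stimulus – NPY (25 nM), isoproterenol (1 µM), Ro 20-1724 (25 µM) · Evaluation – % inhibition of NPY effect · Signal – fluorescence, membrane potential probe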
NPY Y2 blocker: NPY-Y2 receptor antagonists, primary screen, cell-based | AID 793, 2007 | NPY-Y2 expressing cells, antagonist mode | Neuropeptide Y receptor type 2 (Homo sapiens), P49146 | 140,000 compounds, 0.99% hits | inhibition, % at 2.7 µM; in the data active means inhibition above about 17%
NPY-Y2 pot conf: NPY-Y2 potentiators or agonists, confirmation, cell-based; activation, % at 3.6 µM; cell-based NPY-Y2 potentiator/agonist assay; shares compounds with NPY-Y2 PAM-ag; 450 compounds, 20% hits; in the data active means activation above about 33%
NPY-Y1 counter: NPY-Y1 potentiators or agonists, counter-screen for NPY-Y2 potentiator project, cell-based, fluorescence; shares compounds with NPY-Y2 PAM-ag; Y1 HEK293-CNG cells, membrane potential fluorescence; activation, % at 3.6 µM; 450 compounds, 20% hits; in the data active means activation above about 45%;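 further: cells stimulated with submaximal NPY then isoproterenol with phosphodiesterase inhibitor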
NPY-Y1 ag 2: NPY-Y1 direct agonists, selectivity assay for NPY-Y2 potentiator project, cell-based, fluorescence; 450 compounds, 37% hits; shares compounds with NPY-Y2 PAM-ag; HEK293 Y1-CNGC, membrane potential fluorescence, agonism; activation, % at 3.6 µM;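 active means activation above the mean of DMSO-only control wells plus 3 SD, cut at about 18% in these data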;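 further: cells stimulated with 1 µM isoproterenol plus the PDE inhibitor Ro 20-1724; Y1 agonists lower the membrane potential dye signal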
CNGC inhibitor: CNGC cAMP sensor activity inhibitors, counter-screen for NPY-Y2 potentiator project, cell-based, HEK293-CNG parental, membrane potential fluorescence. shares compounds with NPY-Y2 PAM-ag. isoproterenol cAMP. inhibition, % at 3.6 µM. 450 compounds, 32% hits. AID 1703, 2009;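 active means inhibition above the control-well mean plus 3 SD of those wells, cut at about 22% in these data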
NPY-Y2 ag 2: NPY-Y2 direct agonists, counter-screen for NPY-Y2 potentiator project, cell-based, fluorescence | shares compounds with NPY-Y2 PAM-ag | HEK293 Y2/CNGC cells, membrane potential fluorescence, agonist mode | activation, % at 3.6 µM | 450 compounds, 56% hits;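 active means activation above the mean of solvent-only control wells plus 3 SD, cut at about 10% in these data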;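 further: cells stimulated by isoproterenol with no NPY added so direct agonism is tested; agonism lowers probe fluorescence through less cAMP and CNG channel opening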
Each line names hits and unclear results; the compound was inactive in the other large screens (follow-up assays come after a bar, where shown). Hits are enriched below; roughly 1.8% of the tested compounds scored in any of these assays.

Cc1ccc(-c2[nH]ncc2CNCCc2cnn(-c3ccccc3)c2)cc1C	none (no result: NPY-Y1 antag, NPY Y2 blocker)
CCOC(=O)C(=CNc1cc(C)nn1-c1ccc(C)cc1)C(=O)OCC	NPY-Y2 PAM-ag 36 | NPY-Y2 pot conf inactive | NPY-Y1 counter inactive | NPY-Y1 ag 2 inactive | CNGC inhibitor inactive | NPY-Y2 ag 2 inactive
Cc1ccc(-n2c(SCC(N)=O)nc3c(c2=O)C2(CCCC2)Cc2ccccc2-3)cc1	NPY-Y2 PAM-ag 35 | NPY-Y2 pot conf inactive | NPY-Y1 counter 47 | NPY-Y1 ag 2 43 | CNGC inhibitor 29 | NPY-Y2 ag 2 42
CCC(C)c1ccc2oc(-c3ccc(NC(=O)c4ncn[nH]4)cc3)nc2c1 (stereo unspecified)	NPY-Y2 PAM-ag 35 | NPY-Y2 pot conf inactive | NPY-Y1 counter inactive | NPY-Y1 ag 2 inactive | CNGC inhibitor inactive | NPY-Y2 ag 2 inactive
CN1CCN(CCNC(=O)Nc2ccccc2C(F)(F)F)CC1	none
C=CCc1ccccc1OCC(O)CN1CCN(C(=O)OCC)CC1 (stereo unspecified)	NPY-Y2 PAM-ag 35 | NPY-Y2 pot conf inactive | NPY-Y1 counter inactive | NPY-Y1 ag 2 20 | CNGC inhibitor inactive | NPY-Y2 ag 2 inactive
Cc1cc(C(=O)NC2CCCCC2)c(C)n1-c1ccc(F)cc1	none
O=C(Cc1ccccc1)N/N=C/c1ccccc1F	none
Cc1cc(NC(=O)c2ccccc2F)n(-c2nc3ccccc3[nH]2)n1	NPY-Y2 PAM-ag 91 | NPY-Y2 pot conf inactive | NPY-Y1 counter inactive | NPY-Y1 ag 2 inactive | CNGC inhibitor inactive | NPY-Y2 ag 2 inactive
CC(C)(C)n1nnnc1C(c1cccc(C#N)c1)N1CCCc2ccccc21 (stereo unspecified)	NPY-Y2 PAM-ag 27 | NPY-Y2 pot conf inactive | NPY-Y1 counter inactive | NPY-Y1 ag 2 inactive | CNGC inhibitor inactive | NPY-Y2 ag 2 inactive
O=C(NCc1ccccn1)Nc1ccc2c(c1)OCO2	none
COc1cc2c(cc1OC)CN(c1nc(CN3CCOCC3)nc3sc4c(c13)CCCC4)CC2	none
O=C(Nc1ccccc1)Nc1ncc([N+](=O)[O-])s1	NPY-Y2 PAM-ag 31 (no result: NPY Y2 blocker) | NPY-Y2 pot conf inactive | NPY-Y1 counter inactive | NPY-Y1 ag 2 inactive | CNGC inhibitor inactive | NPY-Y2 ag 2 inactive
Cc1ccc(S(=O)(=O)N(C)CC(=O)OCC(=O)N2CCCC2=O)cc1	NPY-Y2 PAM-ag 50 (no result: NPY Y2 blocker) | NPY-Y2 pot conf inactive | NPY-Y1 counter inactive | NPY-Y1 ag 2 inactive | CNGC inhibitor inactive | NPY-Y2 ag 2 inactive
N=C1CCC(=N)c2c1c(O)c1ccccc1c2O	NPY-Y2 PAM-ag 41 (no result: NPY-Y1 antag, NPY Y2 blocker) | NPY-Y2 pot conf inactive | NPY-Y1 counter inactive | NPY-Y1 ag 2 23 | CNGC inhibitor inactive | NPY-Y2 ag 2 18
CCc1ccc(NC(=S)N(Cc2ccc(Cl)cc2)Cc2ccc(C(=O)O)cc2)cc1	NPY-Y2 PAM-ag 32 (no result: NPY Y2 blocker) | NPY-Y2 pot conf inactive | NPY-Y1 counter inactive | NPY-Y1 ag 2 inactive | CNGC inhibitor inactive | NPY-Y2 ag 2 inactive
O=[N+]([O-])c1ccc(Nc2c3ccccc3nc3ccccc23)cc1	NPY-Y2 PAM-ag 31 (no result: NPY Y2 blocker) | NPY-Y2 pot conf 47 | NPY-Y1 counter 54 | NPY-Y1 ag 2 36 | CNGC inhibitor 41 | NPY-Y2 ag 2 45
COc1ccc(-c2nc3cnccn3c2Nc2ccc(C)cc2)cc1	NPY-Y2 PAM-ag 29 | NPY-Y2 pot conf 47 | NPY-Y1 counter inactive | NPY-Y1 ag 2 29 | CNGC inhibitor 27 | NPY-Y2 ag 2 52
CC(=O)N1CC(=O)N=C1SCC(=O)Nc1nc(C)c(-c2ccccc2)s1	NPY-Y2 PAM-ag 37 (no result: NPY Y2 blocker) | NPY-Y2 pot conf inactive | NPY-Y1 counter inactive | NPY-Y1 ag 2 41 | CNGC inhibitor 40 | NPY-Y2 ag 2 28
CCOC(=O)c1c(NC(C)=O)no[n+]1[O-]	none
O=C(CCC1CCCCC1)NCc1ccc(F)cc1	none
Cc1ccc(S(=O)(=O)Cn2nnnc2C(C(C)C)N2CCc3ccccc3C2)cc1 (stereo unspecified)	none
O=S(=O)(c1ccc(S(=O)(=O)N2CCCC3(CCCCC3)C2)cc1)N1CCCCC1	none
FC(F)(F)c1cccc(NC(=S)NNC(=S)Nc2cccc(C(F)(F)F)c2)c1	NPY-Y2 PAM-ag 54 (no result: NPY-Y1 antag, NPY Y2 blocker) | NPY-Y2 pot conf inactive | NPY-Y1 counter inactive | NPY-Y1 ag 2 46 | CNGC inhibitor 44 | NPY-Y2 ag 2 33
COC(=O)CSc1nnc(-c2ccc(OC)cc2OC)o1	NPY-Y2 PAM-ag 50 | NPY-Y2 pot conf 36 | NPY-Y1 counter 61 | NPY-Y1 ag 2 36 | CNGC inhibitor 49 | NPY-Y2 ag 2 25
NC(=O)c1ccc(N2CCN(S(=O)(=O)c3ccccc3)CC2)c([N+](=O)[O-])c1	NPY-Y2 PAM-ag 31 (no result: NPY Y2 blocker) | NPY-Y2 pot conf inactive | NPY-Y1 counter inactive | NPY-Y1 ag 2 inactive | CNGC inhibitor inactive | NPY-Y2 ag 2 inactive
CC(=O)Nc1cc(NC(C)=O)c(N=Nc2ccccc2)cc1C	none (no result: NPY-Y1 antag, NPY Y2 blocker)
COc1ccc(N2CCN(CC(O)COc3ccccc3[N+](=O)[O-])CC2)cc1 (stereo unspecified)	NPY-Y2 PAM-ag 37 | NPY-Y2 pot conf inactive | NPY-Y1 counter inactive | NPY-Y1 ag 2 49 | CNGC inhibitor inactive | NPY-Y2 ag 2 34
